Data taken from the RNAGym collection of RNA variant scans (doi:10.1126/science.aae0568).
Variants at the floor of the assay were thinned out.

B1: tRNA (parent)
chain: GUUCCGUUGGCGUAAUGGUAACGCGUCUCCCUCCUAAGGAGAAGACUGCGGGUUCGAGUCCCGUACGGAACG

Variants of: B1
Assay: yeast fitness relative to wild type (ratio to wild type); higher = fitter; tRNA-Arg(CCU), competitive growth, 37 C, YPD
Outline: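 Start and end populations of a pooled competition were compared by 100-nucleotide paired-end sequencing of gene amplicons. The Saccharomyces cerevisiae strains carried tRNA-Arg(CCU) gene variants at the native genomic locus, synthesised with a 3% per-site mutation rate at 69 sites, and competed in YPD at 37°C for 24 hours in six parallel replicates. Darwinian fitness relative to wild type was based on the change in genotype frequencies. Genotypes required ≥ 100 starting reads, and estimates < 0.5 were set to 0.5.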

Going from GUUCCGUUGGCGUAAUGGUAAAGCGUCUCCUUCCUAAGGAGAAGACUGCGGGUUCGAGUCCCGUACGCAACG to GUUCCGUUGGCGUAAUGGUAAAGCGUCUCCCUACUAAGGAGAAGACUGCGGGUUCGAGUCCCGUACGGAACG, the yeast fitness rises from 0.561 to 0.718.

First: GUUCCGUUGGCGUAAUGGUAAAGCGUCUCCCUACUUAGGAGAAGACUGCGGGUUCGAGUCCCGUACGGAACG
Second: GUUCCGUUGGCGUAAUGGUAAAGCGUCUCCCUACUUAGGAGAAGACUACGGGUUCGAGUCCGGUACGGAACG
The yeast fitness of the first is lower: ≤ 0.5 for the first, 0.524 for the second.

First: GUUCCGUUGGCGUAAUGGUAAAGCGUCUCCCUACUUAGGAGAAGACUGCGGGAACGAGUCCCGUACGGAACG
Second: GUUCCGUUGGCGUAAUGGUAAAGCGUCUCCCUACUAUGGAGAAGACUGCGGGUUCGAGUCCCGUACGGAACG
The yeast fitness of the first is higher: 0.551 for the first, ≤ 0.5 for the second.

Going from GUUCCGUUGGCGUAAUGGUAAAGCGUCUCCCUACUAAGGAGAAGACUGCGGGUUCGAGUACCGUACGGAACG to GUUCCGUUGGCGUAAUGGUAAAGCGUCUCCCUGCUAAGGAGAAGACUGCGGGUUCGAGUCCCGUACGGAACG, the yeast fitness rises from 0.642 to 0.701.

GUUCCGUUGGCGUAAUGGUAAAGCGUCUCCCUGCUAGGGAGAAGACUGCGGGUUCGAGUCCCGUACGGAACG and GUUCCGUUGGCGUAAUGGUAAAGCGUCUCCCUGCUAAGGAGACGACUGCGGGUUCGAGUCCCGUACGGCACG cannot be ordered by yeast fitness: ≤ 0.5 for the first, ≤ 0.5 for the second.

Going from GUUCCGUUGGCGUAAUGGUAAAGCGUCUCCCUGCUAAGGAGACGACUGCGGGUUAGAGUCCUGUACGGAACG to GUUCCGUUGGCGUAAUGGUAAAGCGUCUCCCUGCUAAGGAGACGACUGCGGGUUCGAGUCCCGCACGGAACG, the yeast fitness rises from ≤ 0.5 to 0.534.

First: GUUCCGUUGGCGUAAUGGUAAAGCGUCUCCCUGCUAAGGAGAAGACUGCGGGUUCGAGUACCGUAGGGAACG
Second: GUUCCGUUGGCGUAAUGGUAAAGCGUCUCCCUCAUAAGGAGAAGACUGCGGGUUCCAAUCACGUACGGAACG
The yeast fitness of the first is lower: ≤ 0.5 for the first, 0.597 for the second.

First: GUUCCGUUGGCGUAAUGGUAAAGCGUCUCCCUCGUAAGGAGAAGACUGCGGGUUCGAGUCCCGUACGGAACG
Second: GUUCCGUUGGCGUAAUGGUAAAGCGUCUCCCUCGUACGGAGAAGACUGCGGGUUCGAGUCCCGUACGGAACG
The yeast fitness of the first is higher: 0.686 for the first, ≤ 0.5 for the second.

Going from GUUCCGUUGGCGUAAUGGUAAAGCGUCUCCCUCUUAAGGAGAAGACUGCGGGUUCGAGUCCCGUACGGAACG to GUUCCGUUGGCGUAAUGGUAAAGCGUCUCCCUCUGAAGGAGAAGACUGCGGGUUCGAGUCUCGUACGGAACG, the yeast fitness falls from 0.761 to ≤ 0.5.

Compared with GUUCCGUUGGCGUAAUGGUAAAGCGUCUCCCUCCUAAGGAGAAGAAUGCGGGUUCGAGUCCCGUACGGAACG, GUUCCGUUGGCGUAAUGGUAAAGCGUCUCCCUCCUAAGGAGAAGAGUGCGGGUUCGAGUCCCGUACGGACCG is lower in yeast fitness: 0.83 for the first, 0.57 for the second.

First: GUUCCGUUGGCGUAAUGGUAAAGCGUCUCCCUCCUAAGGAGAAGAUUGGGGGUUCGAGUCCCGUACGGAACG
Second: GUUCCGUUGGCGUAAUGGUAAAGCGUCUCCCUCCUAAGGAGAAGACUGAGGGUUCGAGUCCCGUACGGAACG
The yeast fitness of the first is lower: 0.527 for the first, 0.669 for the second.

First: GUUCCGUUGGCGUAAUGGUAAAGCGUCUCCCUCCUAAGGAGAAGACUGGGGGUUCGAGUCCCGUACGGAACG
Second: GUUCCGUUGGCGUAAUGGUAAAGCGUCUCCCUCCUAAGGAGAAGACUGUGGGUUCGAGUCCCGUACGGAACG
The yeast fitness of the first is lower: 0.646 for the first, 1.13 for the second.

Going from GUUCCGUUGGCGUAAUGGUAAAGCGUCUCCCUCCUAAGGAGAAGACUGCGGGUUUGAGUCCCGUUCGGAACG to GUUCCGUUGGCGUAAUGGUAAAGCGUCUCCCUCCUAAGGAGAAGACUGCGGGUUCGAGUCUCGUACGGAACG, the yeast fitness rises from ≤ 0.5 to 0.864.

Compared with GUUCCGUUGGCGUAAUGGUAAAGCGUCUCCCUCCUAAGGAGAAGACUGCGGGUUCGAGUCCUGUACGGAACG, GUUCCGUUGGCGUAAUGGUAAAGCGUCUCCCUCCUAAGGAGAAGACUGCGGGUUCGAGUCCUGUCCGGAACG is lower in yeast fitness: 0.935 for the first, 0.663 for the second.

Compared with GUUCCGUUGGCGUAAUGGUAAAGCGUCUCCCUCCUAAGGAGAAGACUGCGGGUUCGAGUCCCGUAAAGAACG, GUUCCGUUGGCGUAAUGGUAAAGCGUCUCCCUCCUAAGGAGAAGACUGCGGGUUCGAGUCCCGUAUGGAACG is higher in yeast fitness: ≤ 0.5 for the first, 0.982 for the second.

GUUCCGUUGGCGUAAUGGUAAAACGUCUCCCUUCUAAGGAGUAGACUGCGGGUUCGAGUCCCGUACGGAACG and GUUCCGUUGGCGUAAUGGUAAAACGUCUCCCUUGUAAGGAGAAGACUGCGGGUUUGAGUCCCGUACGGAACG cannot be ordered by yeast fitness: ≤ 0.5 for the first, ≤ 0.5 for the second.

GUUCCGUUGGCGUAAUGGUAAAACGUCUCCCUUGUAAGGAGAAGACUGCGGGUUCGAGUACCGUACGGAACG and GUUCCGUUGGCGUAAUGGUAAAACGUCUCCCUUGUAAGGAGAAGACUGCGAGUUCGAGUCCCGUACGGAACG cannot be ordered by yeast fitness: ≤ 0.5 for the first, ≤ 0.5 for the second.

Going from GUUCCGUUGGCGUAAUGGUAAAACGUCUCCCUUGUAAGGAGAAGACUGCGGGUUCGAGUCCCGUACCGCACG to GUUCCGUUGGCGUAAUGGUAAAACGUCUCCCUCUUAAGGAGAAGACUGCGGGUUCGCGUCCCGUAUGGCACG, the yeast fitness rises from ≤ 0.5 to 0.548.

Compared with GUUCCGUUGGCGUAAUGGUAAACCGUCUCUCUCCUAAGGAGAAGACUGCGGGUUCGAGUCCCGUAGGGAACG, GUUCCGUUGGCGUAAUGGUAAACCGUCUCCCUCUUGAGGUGAAGACUGCGGGUUCGAGUCCCGUACGGAACG is higher in yeast fitness: ≤ 0.5 for the first, 0.548 for the second.

GUUCCGUUGGCGUAAUGGUAAACCGUCUCCCUCUUGAGGUGAAGACUGCGGGUUCGAGUCCCAUACGGAACG and GUUCCGUUGGCGUAAUGGUAAACCGUCUCCCUCCUAAGGAGAAGACUGCGGGUUCGAGUCCCGUACUGAACG cannot be ordered by yeast fitness: ≤ 0.5 for the first, ≤ 0.5 for the second.

Going from GUUCCGUUGGCGUAAUGGUAAACCGUCUCCCGCCUAAGGAGAAGACUGCGGGUUCGAGUCCCGUAGGGAACG to GUUCCGUUGGCGUAAUGGUAAAGCAUCUCCCUCCUAAGGAGAAGACUGCGGGUUCGAGUCCCGUACGGUACG, the yeast fitness rises from ≤ 0.5 to 0.793.

GUUCCGUUGGCGUAAUGGUAAAGCAUUUCCCUCCUAAGGAGACAACUGCGGGUUCGAGUCCCGUACGGAACG and GUUCCGUUGGCGUAAUGGUAAAGCAUCUCCGUCCUAAGGAGAAGACUCCGGGUUCGAGUCCCGUACGGAACG cannot be ordered by yeast fitness: ≤ 0.5 for the first, ≤ 0.5 for the second.

Compared with GUUCCGUUGGCGUAAUGGUAAAGCAUCUCCCUCCUAAGGAGAAGACUACGGGUUCGAGUCGCGUACGGAACG, GUUCCGUUGGCGUAAUGGUAAAGCAUCUCCCUCCUAAGGAGAAGACUGCGGGUUCGAGUCCCGUACGAAACG is higher in yeast fitness: ≤ 0.5 for the first, 0.676 for the second.

First: GUUCCGUUGGCGUAAUGGUAAAGCCUCUCCCUCCUAAGGAGAAGACUGCGGGUUCGAGUCCCGUACGGAACG
Second: GUUCCGUUGGCGUAAUGGUAAAGCCUCUCCCUCCUAAGGCGAAGACUGCGGGUUCGAGUCCCGUACGGAACG
The yeast fitness of the first is higher: 1.05 for the first, 0.59 for the second.

First: GUUCCGUUGGCGUAAUGGUAAAGCCUCUCCCUCCUAAGGAGAAGACUGCGGGUUCGAGUCCAGUACGGAACG
Second: GUUCCGUUGGCGUAAUGGUAAAGCCUCUCCCUCCUAAGGAGAAGACUGCGGGUUCGAGUCCCAUACGGAACG
The yeast fitness of the first is lower: 0.559 for the first, 0.622 for the second.

Compared with GUUCCGUUGGCGUAAUGGUAAAGCGUCUCCCUCCUAAGCAGAUGACUGCGGGCUCGAGUCCCGUACGGAACG, GUUCCGUUGGCGUAAUGGUAAAGCGUCUCCCUCCUAAGGAAAAGACUGCAGGUUCGAGUCCCGUACGGAACG is lower in yeast fitness: 0.723 for the first, ≤ 0.5 for the second.

First: GUUCCGUUGGCGUAAUGGUAAAGCGUCUCCCUCCUAAGGACAAGACUGCGGGCUCGAGUCCCGUACGGAACG
Second: GUUCCGUUGGCGUAAUGGUAAAGCGUCUCCCUCCUAAGGAGAAGACUAUACGUUCGAGUCCCGUACGGACCG
The yeast fitness of the first is higher: 0.656 for the first, ≤ 0.5 for the second.

Going from GUUCCGUUGGCGUAAUGGUAAAGCGUCUCCCUCCUAAGGAGAAGACUCCGGGUUCGAGUCCCGUACGGAACG to GUUCCGUUGGCGUAAUGGUAAAGCGUCUCCCUCCUAAGGAGAAGACUGCGCGUUCGAGUCCCGUACGGAACG, the yeast fitness falls from 0.851 to 0.719.

First: GUUCCGUUGGCGUAAUGGUAAAGCGUCUCCCUCCUAAGGAGAAGACUGCGCGUUCGAGUUCCGUACGGAACG
Second: GUUCCGUUGGCGUAAUGGUAAAGCGUCUCCCUCCUAAGGAGAAGACUGCGGAUUCGAGUCCCGUACGGAACG
The yeast fitness of the first is lower: ≤ 0.5 for the first, 0.637 for the second.

Compared with GUUCCGUUGGCGUAAUGGUAAAGCGUCUCCCUCCUAAGGAGAAGACUGCGGCUUCGAGUCCCGUACGGAACG, GUUCCGUUGGCGUAAUGGUAAAGCGUCUCCCUCCUAAGGAGAAGACUGCGGGUUCGAAUUCCGUACGGAACG is lower in yeast fitness: 0.665 for the first, ≤ 0.5 for the second.

First: GUUCCGUUGGCGUAAUGGUAAAGCGUCUCCCUCCUAAGGAGAAGACUGCGGGUUCGAGUCCCGUACAGAACG
Second: GUUCCGUUGGCGUAAUGGUAAAGCGUCUCCCUCCUAAGGAGAAGACUGCGGGUUCGAGUCCCGUACCGAACG
The yeast fitness of the first is higher: 0.888 for the first, 0.701 for the second.

GUUCCGUUGGCGUAAUGGUAAAGCGACUGCCUCGUAAGGAGAAGACUGCGGGUUCGAGUCCCGUGCGGCACG and GUUCCGUUGGCGUAAUGGUAAAGCGACUGCCUCCUAAGGAGAAGACUGCCGGUUCGAGUCCCGUACGGAACG cannot be ordered by yeast fitness: ≤ 0.5 for the first, ≤ 0.5 for the second.

First: GUUCCGUUGGCGUAAUGGUAAAGCGACUCCCUCCUAAGGAGAAGACUGCGGGUCCGAGUCACGUACGGAACG
Second: GUUCCGUUGGCGUAAUGGUAAAGCGCCUCCCUCCUAAGGAGAAGACUGCGGGUUCGAGUCCCGUACGGAACG
The yeast fitness of the first is lower: 0.612 for the first, 0.848 for the second.

First: GUUCCGUUGGCGUAAUGGUAAAGCGCCUCCCUCCUAAGGAGAAGACCGCGGGUUCGGGUCCCGUAAGGAACG
Second: GUUCCGUUGGCGUAAUGGUAAAGCGUCACCCUCCUAAGGUGAAGACUGCGGGUUCGAGUCACGUACGGAACG
The yeast fitness of the first is higher: 0.565 for the first, ≤ 0.5 for the second.

Compared with GUUCCGUUGGCGUAAUGGUAAAGCGUCACACUCCUAAGGAGAAGACUGCGGGUUCGAGUCCCGUACGGAACG, GUUCCGUUGGCGUAAUGGUAAAGCGUCACCCUCCUAAGCAGAAGACUGCGGGUUCGAGUCCCGUACGGAACG is lower in yeast fitness: 0.72 for the first, ≤ 0.5 for the second.

GUUCCGUUGGCGUAAUGGUAAAGCGUCACCCUCCUAAGGAGAAGACGGCGGGUUCGAGUCCCGUACGGAACG and GUUCCGUUGGCGUAAUGGUAAAGCGUCACCCUCCUAAGGAGAAGACUGCGGGGUCGAGUCCCGUACGGAACG cannot be ordered by yeast fitness: ≤ 0.5 for the first, ≤ 0.5 for the second.

Going from GUUCCGUUGGCGUAAUGGUAAAGCGUCCCCCUCCUAAGGAGAAGACUGCGGGUUCGAGUCCCGUACGGAACG to GUUCCGUUGGCGUAAUGGUAAAGCGUCCCUCUCCUAAGGAGAAAACUGCGGGUUCGAGUCCCGUACGGAACG, the yeast fitness falls from 0.852 to ≤ 0.5.

Work on GUUCCGUUGGCGUAAUGGUAAAGCGUCGCCCUCCUAAGGAGAAGACUGCGGGUUCGAGUCCCGUACGGAACG yielded a yeast fitness of 0.625.
